How the values were obtained:
[1] = Inhibition of recombinant galectin 3 in human O type red blood cells by hemagglutinination assay
[2] = Inhibition of recombinant galectin 1 in human O type red blood cells by hemagglutinination assay
Galectin-1 = Galectin-1 (Homo sapiens, UniProt P09382); test: Inhibition of recombinant galectin 1 in human O type red blood cells by hemagglutinination assay
How it was run: (§1)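 Human type O erythrocytes were fixed with 3% glutaraldehyde in PBS containing 0.0025% NaN3, then used at 0.0025% final. Galectin at 1 µM was incubated with the RBCs, with or without a range of inhibitor concentrations, at 37 °C for 30 min. RBC aggregation was then scored, in triplicate.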

Galectin-3 = Galectin-3 (Homo sapiens, UniProt P17931); test: Inhibition of recombinant galectin 3 in human O type red blood cells by hemagglutinination assay
Sequence of Galectin-3 (P17931 whole entry): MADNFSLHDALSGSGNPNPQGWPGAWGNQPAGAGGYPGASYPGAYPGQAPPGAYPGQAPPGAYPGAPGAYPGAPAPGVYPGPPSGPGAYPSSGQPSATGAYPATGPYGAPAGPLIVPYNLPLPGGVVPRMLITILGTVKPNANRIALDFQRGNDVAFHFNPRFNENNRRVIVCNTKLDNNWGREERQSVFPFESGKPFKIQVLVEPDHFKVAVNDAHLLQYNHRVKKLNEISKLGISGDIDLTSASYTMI
How it was run: as §1

Sequence of Galectin-1 (P09382 whole entry): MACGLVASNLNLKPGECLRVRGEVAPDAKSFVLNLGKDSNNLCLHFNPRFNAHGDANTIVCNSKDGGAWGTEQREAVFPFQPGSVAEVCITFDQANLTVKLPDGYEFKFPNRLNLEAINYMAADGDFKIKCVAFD

IC50 [1] [mM]	IC50 [2] [mM]	IC50 (Galectin-1) [mM]	IC50 (Galectin-3) [mM]	SMILES
> 5	> 5			OC[C@H]1O[C@@H](C/C=C/c2ccccc2)[C@H](O)[C@@H](O)[C@H]1O [(2S,3R,4R,5R,6R)-2-cinnamyl-6-(hydroxymethyl)-tetrahydro-2H-pyran-3,4,5-triol]
0.6	0.3			OC[C@@H]1O[C@H](O[C@@H]2[C@@H](O)[C@H](O)[C@@H](n3cc(CS[C@@H]4O[C@H](CO)[C@H](O)[C@H](O)[C@H]4O)nn3)O[C@H]2CO)[C@@H](O)[C@H](O)[C@@H]1O [(2S,3R,4S,5R,6R)-2-((1-((2S,3S,4S,5R,6S)-3,4-dihydroxy-6-(hydroxymethyl)-5-((2R,3S,4R,5S,6S)-3,4,5-trihydroxy-6-(hydroxymethyl)-tetrahydro-2H-pyran-2-yloxy)-tetrahydro-2H-pyran-2-yl)-1H-1,2,3-triazol-4-yl)methylthio)-6-(hydroxymethyl)-tetrahydro-2H-pyran-3,4,5-triol]
0.3	0.6			OC[C@@H]1O[C@H](n2cc(CS[C@@H]3O[C@H](CO)[C@@H](O[C@@H]4O[C@H](CO)[C@H](O)[C@H](O)[C@H]4O)[C@H](O)[C@H]3O)nn2)[C@@H](O)[C@H](O)[C@@H]1O [(2S,3R,4S,5R,6R)-2-((2R,3S,4R,5R,6S)-4,5-dihydroxy-2-(hydroxymethyl)-6-((1-((2S,3S,4R,5S,6S)-3,4,5-trihydroxy-6-(hydroxymethyl)-tetrahydro-2H-pyran-2-yl)-1H-1,2,3-triazol-4-yl)methylthio)-tetrahydro-2H-pyran-3-yloxy)-6-(hydroxymethyl)-tetrahydro-2H-pyran-3,4,5-triol]
0.3	0.6			C#CCS[C@@H]1O[C@H](CO)[C@@H](O[C@@H]2O[C@H](CO)[C@H](O)[C@H](O)[C@H]2O)[C@H](O)[C@H]1O [(2S,3R,4S,5R,6R)-2-((2R,3S,4R,5R,6S)-4,5-dihydroxy-2-(hydroxymethyl)-6-(prop-2-ynylthio)-tetrahydro-2H-pyran-3-yloxy)-6-(hydroxymethyl)-tetrahydro-2H-pyran-3,4,5-triol]
0.16	0.3			OC[C@@H]1O[C@H](O[C@@H]2[C@@H](O)[C@H](O)[C@@H](SCC#CC#CCS[C@@H]3O[C@H](CO)[C@@H](O[C@@H]4O[C@H](CO)[C@H](O)[C@H](O)[C@H]4O)[C@H](O)[C@H]3O)O[C@H]2CO)[C@@H](O)[C@H](O)[C@@H]1O [(2S,3R,4S,5R,6R)-2-((2R,3S,4R,5R,6S)-6-(6-((2R,3S,4S,5R,6S)-3,4-dihydroxy-6-(hydroxymethyl)-5-((2R,3S,4R,5S,6S)-3,4,5-trihydroxy-6-(hydroxymethyl)-tetrahydro-2H-pyran-2-yloxy)-tetrahydro-2H-pyran-2-ylthio)hexa-2,4-diynylthio)-4,5-dihydroxy-2-(hydroxymethyl)-tetrahydro-2H-pyran-3-yloxy)-6-(hydroxymethyl)-tetrahydro-2H-pyran-3,4,5-triol]
0.16	0.3			OC[C@@H]1O[C@H](O[C@@H]2[C@@H](O)[C@H](O)[C@@H](n3cc(CS[C@@H]4O[C@H](CO)[C@@H](O[C@@H]5O[C@H](CO)[C@H](O)[C@H](O)[C@H]5O)[C@H](O)[C@H]4O)nn3)O[C@H]2CO)[C@@H](O)[C@H](O)[C@@H]1O [(2S,3R,4S,5R,6R)-2-((2R,3S,4R,5R,6S)-6-((1-((2S,3S,4S,5R,6S)-3,4-dihydroxy-6-(hydroxymethyl)-5-((2R,3S,4R,5S,6S)-3,4,5-trihydroxy-6-(hydroxymethyl)-tetrahydro-2H-pyran-2-yloxy)-tetrahydro-2H-pyran-2-yl)-1H-1,2,3-triazol-4-yl)methylthio)-4,5-dihydroxy-2-(hydroxymethyl)-tetrahydro-2H-pyran-3-yloxy)-6-(hydroxymethyl)-tetrahydro-2H-pyran-3,4,5-triol]
5	5			COC(=O)/C=C/C[C@@H]1O[C@H](CO)[C@H](O)[C@H](O)[C@H]1O [(E)-Methyl 4-(beta-D-galactopyranosyl)-but-2-enoate]
> 5	5			OC[C@@H]1O[C@H](SCC#CC#CCS[C@@H]2O[C@H](CO)[C@H](O)[C@H](O)[C@H]2O)[C@@H](O)[C@@H](O)[C@@H]1O [Dimeric galactoside]
		50	50	OC[C@H]1O[C@H](O)[C@H](O)[C@@H](O)[C@H]1O [GALACTOSE]

More lines, now with the values behind:

SMILES	IC50 [1] [mM]	IC50 [2] [mM]	IC50 (Galectin-1) [mM]	IC50 (Galectin-3) [mM]
CC(=O)C[C@@H]1O[C@H](CO)[C@H](O)[C@H](O)[C@H]1O [1-((2S,3R,4R,5R,6R)-3,4,5-trihydroxy-6-(hydroxymethyl)-tetrahydro-2H-pyran-2-yl)propan-2-one]	5	> 5		
C=C(C[C@@H]1O[C@H](CO)[C@H](O)[C@H](O)[C@H]1O)c1cccc([N+](=O)[O-])c1 [(2R,3R,4R,5R,6S)-2-(hydroxymethyl)-6-(2-(3-nitrophenyl)allyl)-tetrahydro-2H-pyran-3,4,5-triol]	> 5	5		
C=C(C[C@@H]1O[C@H](CO)[C@H](O)[C@H](O)[C@H]1O)c1ccc(OC)cc1 [(2R,3R,4R,5R,6S)-2-(hydroxymethyl)-6-(2-(4-methoxyphenyl)allyl)-tetrahydro-2H-pyran-3,4,5-triol]	5	> 5		
C/C=C/[C@@H]1O[C@H](CO)[C@H](O)[C@H](O)[C@H]1O [(2R,3R,4R,5R,6S,E)-2-(hydroxymethyl)-6-(prop-1-enyl)-tetrahydro-2H-pyran-3,4,5-triol]	> 5	> 5		
OC[C@@H]1O[C@H](n2cc(CS[C@@H]3O[C@H](CO)[C@H](O)[C@H](O)[C@H]3O)nn2)[C@@H](O)[C@H](O)[C@@H]1O [(2R,3R,4S,5R,6S)-2-(hydroxymethyl)-6-((1-((2S,3S,4R,5S,6S)-3,4,5-trihydroxy-6-(hydroxymethyl)-tetrahydro-2H-pyran-2-yl)-1H-1,2,3-triazol-4-yl)methylthio)-tetrahydro-2H-pyran-3,4,5-triol]	2.5	> 5		
C#CCS[C@@H]1O[C@H](CO)[C@H](O)[C@H](O)[C@H]1O [(2R,3R,4S,5R,6S)-2-(hydroxymethyl)-6-(prop-2-ynylthio)-tetrahydro-2H-pyran-3,4,5-triol]	2.5	> 5		
OC[C@@H]1O[C@H](SCC#Cc2ccc(C#CCS[C@@H]3O[C@H](CO)[C@H](O)[C@H](O)[C@H]3O)cc2)[C@@H](O)[C@H](O)[C@@H]1O [(2R,3S,4S,5R,6S)-2-(hydroxymethyl)-6-(3-(4-(3-((2R,3S,4R,5S,6S)-3,4,5-trihydroxy-6-(hydroxymethyl)-tetrahydro-2H-pyran-2-ylthio)prop-1-ynyl)phenyl)prop-2-ynylthio)-tetrahydro-2H-pyran-3,4,5-triol]	> 5	2.5		
OC[C@H]1O[C@@H](C/C=C/c2cccc(/C=C/C[C@@H]3O[C@H](CO)[C@H](O)[C@H](O)[C@H]3O)c2)[C@H](O)[C@@H](O)[C@H]1O [(2S,3R,4R,5R,6R)-2-((12S,14R,15R,16R,17R,E)-3-((E)-3-((2S,3R,4R,5R,6R)-3,4,5-trihydroxy-6-(hydroxymethyl)-tetrahydro-2H-pyran-2-yl)prop-1-enyl)cinnamyl)-6-(hydroxymethyl)-tetrahydro-2H-pyran-3,4,5-triol]	> 5	5		

Source: BindingDB's records for doi:10.1016/j.bmc.2008.06.044 (University of Montreal, 2008)
